Reference: the M2OR odorant receptor database

Assays:
Conditions in all cases: stereoisomer not certain
OR2M5 G255A = test system: OR2M5 G255A
Method in brief: (§1)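 Transient luciferase assays in mammalian cell lines were common, though methods varied by source. The values come from published papers and their supplementary material, with extra details from the original authors when needed. Responsive refers to a measured signal the original authors judged statistically different from baseline, and non-responsive (inactive) to the remainder.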

OR2M5 L273M = test system: OR2M5 L273M
Chain of OR2M5 L273M (as listed by the source, stated change not applied): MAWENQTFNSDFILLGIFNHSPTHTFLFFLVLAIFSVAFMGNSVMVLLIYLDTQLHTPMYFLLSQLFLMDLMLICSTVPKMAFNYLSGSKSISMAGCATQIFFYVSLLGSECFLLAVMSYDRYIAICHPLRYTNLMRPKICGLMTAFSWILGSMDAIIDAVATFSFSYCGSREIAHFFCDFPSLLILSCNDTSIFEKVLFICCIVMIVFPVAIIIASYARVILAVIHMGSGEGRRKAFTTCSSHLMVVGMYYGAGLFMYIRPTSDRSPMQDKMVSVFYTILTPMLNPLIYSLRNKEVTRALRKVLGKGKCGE
Method in brief: as §1

OR2M5 M154T = test system: OR2M5 M154T
Chain of OR2M5 M154T (as listed by the source, stated change not applied): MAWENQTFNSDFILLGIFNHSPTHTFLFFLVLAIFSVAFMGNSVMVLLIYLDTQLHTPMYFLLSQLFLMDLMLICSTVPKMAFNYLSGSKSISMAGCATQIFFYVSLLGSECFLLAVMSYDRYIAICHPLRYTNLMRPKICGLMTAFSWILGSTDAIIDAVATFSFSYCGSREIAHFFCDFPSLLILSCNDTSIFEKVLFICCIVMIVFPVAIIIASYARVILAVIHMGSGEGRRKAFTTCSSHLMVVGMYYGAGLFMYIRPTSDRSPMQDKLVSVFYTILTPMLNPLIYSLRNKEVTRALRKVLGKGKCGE
Method in brief: as §1

OR2M5 S119A = test system: OR2M5 S119A
Chain of OR2M5 S119A (as listed by the source, stated change not applied): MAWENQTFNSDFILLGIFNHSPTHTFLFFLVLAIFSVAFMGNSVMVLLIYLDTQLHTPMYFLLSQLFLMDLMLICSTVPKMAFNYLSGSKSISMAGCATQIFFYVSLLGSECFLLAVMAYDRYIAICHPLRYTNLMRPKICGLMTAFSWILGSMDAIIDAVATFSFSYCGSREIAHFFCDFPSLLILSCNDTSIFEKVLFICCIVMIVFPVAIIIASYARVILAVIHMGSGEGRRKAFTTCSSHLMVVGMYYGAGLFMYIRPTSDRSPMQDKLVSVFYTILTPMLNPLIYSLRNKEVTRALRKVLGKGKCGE
Method in brief: as §1

[1] = test system: OR2M5 V105T A156G A160V G255A
Method in brief: as §1

[2] = test system: OR2M5 V105T A156G G255A L273M
Method in brief: as §1

OR2M5 V105T A156G G255A = test system: OR2M5 V105T A156G G255A
Method in brief: as §1

[3] = test system: OR2M5 V105T A156G V198I G255A
Method in brief: as §1

OR2M5 V105T A156G = test system: OR2M5 V105T A156G
Method in brief: as §1

OR2M5 V105T G255H = test system: OR2M5 V105T G255H
Method in brief: as §1

Measured: odorant receptor agonist call;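 also: active if original authors judged signal statistically different from baseline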

Chain of OR2M5 G255A (as listed by the source, stated change not applied): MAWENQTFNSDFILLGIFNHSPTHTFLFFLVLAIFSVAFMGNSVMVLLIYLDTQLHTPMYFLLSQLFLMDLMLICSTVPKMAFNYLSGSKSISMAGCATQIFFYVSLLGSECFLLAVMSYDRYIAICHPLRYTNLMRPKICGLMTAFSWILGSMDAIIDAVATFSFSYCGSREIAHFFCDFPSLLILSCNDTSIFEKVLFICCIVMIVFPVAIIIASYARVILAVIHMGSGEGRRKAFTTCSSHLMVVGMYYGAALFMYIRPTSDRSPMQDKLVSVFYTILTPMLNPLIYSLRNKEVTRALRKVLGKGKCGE

CCC(S)C(C)CO (stereo not given)
inactive: all assays above
